Columns and labels:
HeLa = assay: Phototoxicity in human HeLa cells assessed as reduction in cell viability in presence of irradiation with LED light at 12 J/cm2; assay type: functional, cell-based; details: light or radiation study
In short: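 HeLa cells were cultured in DMEM/F12 with 10% FBS, antibiotic-free, at 37 °C and 5% CO2. Compound-treated cells were irradiated with a 660 nm LED at 12 J/cm2. Viable cells were quantified by FMCA using 10 independent microcultures per concentration. Grubbs criterion removed artifacts before IC50 was calculated from concentration versus survival index (±SE).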

[1] = Dark toxicity in human HeLa cells assessed as reduction in cell viability; assay type: cell-based
In short: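 HeLa cells were grown in DMEM/F12 with 10% FBS, without antibiotics, at 37 °C and 5% CO2, and exposed to compound without irradiation. Live cells were counted by fluorometric microculture cytotoxicity assay (FMCA), with 10 independent microcultures per concentration. Outliers were screened by Grubbs criterion, and IC50 was derived from concentration versus survival index (±SE).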

[2] = Aqueous solubility of the compound by UV spectroscopy; assay type: physicochemical; details: buffer
[3] = Drug penetration in human HeLa cells at 10 uM measured after 40 mins by fluorescence microscopy; assay type: ADME, cell-based
In short: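 HeLa cells were incubated for 40 min with compound at 10 μM, alongside untreated cells. Uptake was judged by intracellular red fluorescence under fluorescence microscopy, paired with light micrographs of the same fields.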

[4] = Potency index, ratio of IC50 for dark toxicity in human HeLa cells to IC50 for phototoxicity in human HeLa cells in presence of irradiation with LED light at 12 J/cm2; assay type: cell-based; details: read-out: Ratio IC50
In short: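 The index is dark IC50 divided by photoinduced IC50 in HeLa cells. Both IC50 values come from FMCA viability readings (10 microcultures per concentration, Grubbs outlier check, fit of concentration versus survival index). The phototoxicity arm used 660 nm LED irradiation at 12 J/cm2.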

**Q.** What does the source list for `C=Cc1c(C)c2cc3nc(c(CC(=O)OC)c4[nH]c(cc5nc(cc1[nH]2)C(C)=C5CC)c(C)c4C(=O)NCCN(C[C@H]1OC(O)[C@H](O)[C@@H](O)[C@H]1O)C[C@H]1OC(O)[C@H](O)[C@@H](O)[C@H]1O)[C@@H](CCC(=O)OC)[C@@H]3C` (some centres undefined)?
**A.** IC50 (HeLa): 1.11 µM; IC50 [1]: 6.1 µM; solubility [2]: Soluble; Drug uptake [3]: Active

**Q.** Which IC50 (HeLa) does the source give for `C=Cc1c(C)c2cc3nc(c(CC(=O)OC)c4[nH]c(cc5nc(cc1[nH]2)C(C)=C5CC)c(C)c4C(=O)NCCN(C[C@H]1OC(O)[C@H](O)[C@@H](O)[C@H]1O)C[C@H]1OC(O)[C@H](O)[C@@H](O)[C@H]1O)[C@@H](CCC(=O)NCCN(C[C@H]1OC(O)[C@H](O)[C@@H](O)[C@H]1O)C[C@H]1OC(O)[C@H](O)[C@@H](O)[C@H]1O)[C@@H]3C` (some centres undefined) here?
**A.** The IC50 was 1.57 µM.

**Q.** And the IC50 [1]?
**A.** Its IC50 is 59.6 µM.

**Q.** What about the selectivity ratio [4] of the same compound?
**A.** The selectivity ratio was 38.

**Q.** What about the solubility [2] of the same compound?
**A.** Its solubility is “Soluble”.

**Q.** What about the Drug uptake [3] of the same compound?
**A.** The Drug uptake was “Active”.

**Q.** Which results are given for `C=Cc1c(C)c2cc3nc(c(CC(=O)OC)c4[nH]c(cc5nc(cc1[nH]2)C(C)=C5CC)c(C)c4C(=O)NCCN(C[C@H]1OC(O)[C@H](O)[C@@H](O)[C@H]1O)C[C@H]1OC(O)[C@H](O)[C@@H](O)[C@H]1O)[C@@H](CCC(=O)O)[C@@H]3C` (some centres undefined)?
**A.** IC50 (HeLa): 1.24 µM; IC50 [1]: 39 µM; selectivity ratio [4]: 31; solubility [2]: Soluble; Drug uptake [3]: Active
